“Also recorded” adds a separate entry of the source.
Columns and labels:
[1] = format: in vivo, human
Safety evaluation = format: in vivo, human
Procedure, shortened: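 Adults with chronic musculoskeletal non-cancer pain received one 2-min IV injection in a single-centre, open-label, ascending-dose design, with a 2-person 0.75 mg pretest. Monitoring covered vital signs to 72 h, SpO2 to 8 h, Holter from −30 min to 24 h, ECG at 48/72 h, 72 h labs, and injection-site checks to 6 h. AEs were graded by system/severity and drug relation; groups compared by Fisher's exact or chi-square.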

COc1ccsc1CNCC[C@@]1(c2ccccn2)CCOC2(CCCC2)C1 [Oliceridine, [(3-methoxythiophen-2-yl)methyl]({2-[(9R)-9-(pyridin-2-yl)-6-oxaspiro-[4.5]decan-9-yl]ethyl})amine]
Participants achieving Cmax approximately 2 minutes post-administration ([1]; 0.75 mg group (11 of 12)): 91.7% | Participants reaching Cmax around 5 minutes ([1]; 0.75 mg group (one participant)): 8.3% | Participants attaining peak concentration at about 2 min ([1]; 1.5 mg group (9 of 10)): 90% | Participants attaining peak concentration at about 3 min ([1]; 1.5 mg group (one participant, intravenous line blockage)): 10% | Participants attaining peak at around 10 min ([1]; 3.0 mg group (1 participant)): 10% | Participants attaining peak at about 2 min ([1]; 3.0 mg group (4 of 10)): 40% | Participants attaining peak at approximately 5 min ([1]; 3.0 mg group (5 participants)): 50% | Tmax ([1]; human, plasma, iv): 2.04 to 4.98 min | half-life ([1]; human, plasma, iv): 111 to 125 min | Safety and tolerability (Safety evaluation; Chinese patients with chronic non-cancer pain, 0.75 mg to 3.0 mg): safe and well tolerated | TEAEs leading to discontinuation of the study (Safety evaluation; all doses): none of the TEAEs led to discontinuation of the study | Severe TEAEs (Safety evaluation; all doses, 32 participants): no reports of severe TEAEs | Serious adverse events (SAEs) (Safety evaluation; single IV dose 0.75-3.0 mg, 32 participants): no serious adverse events were observed; also recorded: No SAEs were reported
